Reference: ChEMBL document CHEMBL4004837, “Synthesis and Characterization of Urofuranoic Acids: In Vivo Metabolism of 2-(2-Carboxyethyl)-4-methyl-5-propylfuran-3-carboxylic Acid (CMPF) and Effects on in Vitro Insulin Secretion” (J Med Chem, 2017)

Experiments:
[1] = Suppression of KCl-stimulated insulin secretion in mouse pancreatic islet at 200 uM incubated for 24 hrs followed by KCl stimulation for 20 mins by HTRF assay; type: ADME, cell-based
Method in brief: (§1)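 Mouse islets treated with compounds at 200 µM. Insulin secretion was then measured under low- and high-glucose GSIS conditions and under KCl stimulation, and intracellular insulin content was measured. Mean of n = 4-5 experiments with SEM.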

Liver [2] = assay: (§2) Drug metabolism in CD1 mouse liver assessed as diacylglycerol conjugate formation at 6 mg/kg, ip dosed once daily for 3 days followed by dosing of 1:1 mixtures of 2-(2-(Carboxy-13C)ethyl)-4-methyl-5-propylfuran-3-carboxylic-2-13C Acid and test compound on day 4 and 5 measured 1 hr post dose on day 5 by HPLC-MS analysis; type: ADME, organism-based; details: in vivo
Method in brief: (§3)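 Mice received CMPF 6 mg/kg intraperitoneally for three days, then 1:1 labeled/unlabeled CMPF mixtures on days four and five. On day five they were euthanized 1 h post-dose, and plasma, adipose, muscle and liver were collected. Samples were analysed by HPLC-MS, with MS/MS of product ions. Metabolites were identified by the distinctive isotope patterns from the 1:1 label mixture.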

[3] = as §2, with “adipose” for “liver”; type: ADME, organism-based, Adipose tissue; details: in vivo; method in brief: as §3
[4] = (§4) Drug metabolism in CD1 mouse adipose assessed as glycerol conjugate formation at 6 mg/kg, ip dosed once daily for 3 days followed by dosing of 1:1 mixtures of 2-(2-Carboxyethyl)-4-methyl-5-propyl-(3-13C-furan)-3-13Ccarboxylateand test compound on day 4 and 5 measured 1 hr post dose on day 5 by HPLC-MS analysis; type: ADME, organism-based, Adipose tissue; details: in vivo; method in brief: as §3
Liver [5] = assay: (§5) Drug metabolism in CD1 mouse liver assessed as monoacylglycerol conjugate formation at 6 mg/kg, ip dosed once daily for 3 days followed by dosing of 1:1 mixtures of 2-(2-Carboxyethyl)-4-methyl-5-(1-propyl-1-13C)furan-3-carboxylic Acid and test compound on day 4 and 5 measured 1 hr post dose on day 5 by HPLC-MS analysis; type: ADME, organism-based; details: in vivo; method in brief: as §3
[6] = as §2, with “muscle” for “liver”, “glycerol” for “diacylglycerol”; type: ADME, organism-based, Muscle tissue; details: in vivo; method in brief: as §3
Liver [7] = assay: as §4, with “liver” for “adipose”; type: ADME, organism-based; details: in vivo; method in brief: as §3
[8] = Initial plasma concentration in mouse at 1 mg/kg, iv; type: ADME, organism-based
Method in brief: (§6)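 Mouse pharmacokinetics after single intravenous CMPF dosing at 1 or 3 mg/kg. Plasma exposure was followed over time to derive AUC, C0, terminal half-life, clearance and volume of distribution.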

[9] = as §4, with “oxidative metabolites” for “glycerol conjugate”; type: ADME, organism-based, Adipose tissue; details: in vivo; method in brief: as §3
[10] = Volume of distribution in mouse at 3 mg/kg, iv; type: ADME, organism-based; details: in vivo; method in brief: as §6
[11] = as §2, with “adipose” for “liver”, “2-(2-Carboxyethyl)-4-methyl-5-(1-propyl-1-13C)furan-3-carboxylic” for “2-(2-(Carboxy-13C)ethyl)-4-methyl-5-propylfuran-3-carboxylic-2-13C”; type: ADME, organism-based, Adipose tissue; details: in vivo; method in brief: as §3
Plasma [12] = assay: as §5, with “plasma” for “liver”, “glycerol” for “monoacylglycerol”; type: ADME, organism-based; details: in vivo
Method in brief: (§7)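 CMPF given 6 mg/kg i.p. once daily for three days. On days four and five, 1:1 mixtures of stable-isotope-labelled and unlabelled CMPF were dosed. Mice were killed 1 h after the day-five dose. Plasma, adipose, muscle and liver were collected and analysed by HPLC-MS (MS/MS for product ions). Metabolites were identified by their distinctive isotope patterns from the labelled/unlabelled mixture.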

[13] = Volume of distribution in mouse at 1 mg/kg, iv; type: ADME, organism-based; details: in vivo; method in brief: as §6
Plasma [14] = assay: as §5, with “plasma” for “liver”, “oxidative metabolites” for “monoacylglycerol conjugate”; type: ADME, organism-based; details: in vivo; method in brief: as §7
Plasma [15] = assay: as §2, with “plasma” for “liver”, “glucuronide” for “diacylglycerol”; type: ADME, organism-based; details: in vivo; method in brief: as §7
Plasma [16] = assay: as §4, with “plasma” for “adipose”, “diacylglycerol” for “glycerol”; type: ADME, organism-based; details: in vivo; method in brief: as §7
Liver [17] = assay: as §5, with “loss of C2 carboxyl during fragmentation” for “monoacylglycerol conjugate formation”; type: ADME, organism-based; details: in vivo; method in brief: as §3
Liver [18] = assay: as §2, with “2-(2-Carboxyethyl)-4-methyl-5-(1-propyl-1-13C)furan-3-carboxylic” for “2-(2-(Carboxy-13C)ethyl)-4-methyl-5-propylfuran-3-carboxylic-2-13C”; type: ADME, organism-based; details: in vivo; method in brief: as §3
Hepatocyte = assay: Cytotoxicity against mouse primary hepatocytes assessed as fold change in capase3/7 activity by Caspase-Glo 3/7 assay relative to DMSO; type: cell-based
[19] = as §5, with “muscle” for “liver”, “glycerol” for “monoacylglycerol”; type: ADME, organism-based, Muscle tissue; details: in vivo; method in brief: as §3
[20] = Drug excretion in human urine assessed as CMPF formation; type: ADME
[21] = as §4, with “muscle” for “adipose”; type: ADME, organism-based, Muscle tissue; details: in vivo; method in brief: as §3
[22] = as §4, with “diacylglycerol” for “glycerol”; type: ADME, organism-based, Adipose tissue; details: in vivo; method in brief: as §3
[23] = as §5, with “adipose” for “liver”, “oxidative metabolites” for “monoacylglycerol conjugate”; type: ADME, organism-based, Adipose tissue; details: in vivo; method in brief: as §3
Plasma [24] = assay: Drug metabolism in CD1 mouse plasma assessed as loss of C2 carboxyl during fragmentation at 6 mg/kg, ip dosed once daily for 3 days followed by dosing of 1:1 mixtures of 2-(2-Carboxyethyl)-4-methyl-5-propyl-(3-13C-furan)-3-13Ccarboxylate and test compound on day 4 and 5 measured 1 hr post dose on day 5 by HPLC-MS analysis; type: ADME, organism-based; details: in vivo; method in brief: as §7
[25] = Clearance in mouse at 1 mg/kg, iv; type: ADME, organism-based; details: in vivo
[26] = Suppression of glucose-stimulated insulin secretion in mouse pancreatic islet at 200 uM incubated for 24 hrs followed by glucose stimulation for 20 mins by HTRF assay; type: ADME, cell-based; method in brief: as §1

CCCc1oc(CCC(=O)O)c(C(=O)O)c1C
Activity [1]: Toxic | Drug metabolism (Liver [2]): Metabolite_Notdetected | Drug metabolism [3]: Metabolite_Notdetected | Drug metabolism [4]: Metabolite_Notdetected | Drug metabolism (Liver [5]): Metabolite_Notdetected | Drug metabolism [6]: Metabolite_Notdetected | Drug metabolism (Liver [7]): Metabolite_Notdetected | C0 [8]: 53.3 µM | Drug metabolism [9]: Metabolite_Notdetected | Vd [10]: 0.2 L/kg | Drug metabolism [11]: Metabolite_Notdetected | Drug metabolism (Plasma [12]): Metabolite_Notdetected | Vd [13]: 0.2 L/kg | Drug metabolism (Plasma [14]): Metabolite_Notdetected | Drug metabolism (Plasma [15]): Metabolite_Detected | Drug metabolism (Plasma [16]): Metabolite_Notdetected | Drug metabolism (Liver [17]): Metabolite_Detected | Drug metabolism (Liver [18]): Metabolite_Notdetected | fold change (FC) (Hepatocyte): 0.7 to 0.8 | Drug metabolism [19]: Metabolite_Notdetected | Drug excretion [20]: 1 to 5 mg/day | Drug metabolism [21]: Metabolite_Notdetected | Drug metabolism [22]: Metabolite_Notdetected | Drug metabolism [23]: Metabolite_Notdetected | Drug metabolism (Plasma [24]): Metabolite_Detected | clearance [25]: 0.66 mL/min/kg | Activity [26]: Toxic
